The values that follow come from ChEMBL document CHEMBL4152378, “Discovery of a Branched Peptide That Recognizes the Rev Response Element (RRE) RNA and Blocks HIV-1 Replication” (J Med Chem, 2018).

A short description of data set [1]: Binding affinity to HIV1 rev response element 2B RNA by 2-AP based displacement assay. The arrangement: species or system Human immunodeficiency virus 1. In short, it runs like this:
(§1)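 2-AP-labeled RRE IIB (0.1 μM) refolded at 95 °C 3 min, snap-cooled; titrated with peptide 0–20 μM in 10 mM potassium phosphate, 100 mM KCl, 1 mM MgCl2, 20 mM NaCl, pH 7.0; excitation 310 nm, emission decrease at 372 nm; Kd from Hill fit; at least duplicate, SD. Competition lines include 10-fold excess unlabeled RNA/DNA competitor.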

Data set [2] concerns Human immunodeficiency virus 1. The data set can be described thus: Binding affinity to HIV1 RRE RNA in HEK293T cells transfected with HIV1 CMV driven GagPol-RRE plasmid assessed as reduction in Rev-RRE dependent nuclear export by measuring intracellular p24 levels at 70 uM after 48 hrs by ELISA relative to control. In kind it is cell-based. In short, it runs like this: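 HEK 293T cells transfected with Rev and CMV-driven GagPol-RRE plasmids plus luciferase control; peptides added 5 h after transfection at 70 μM; cells lysed ~48 h post-transfection and intracellular p24 quantified by ELISA as percent inhibition.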

The nature of data set [3]: Binding affinity to HIV1 rev response element 2B RNA in presence of 10-fold excess TAR RNA by 2-AP based displacement assay. The arrangement: species or system Human immunodeficiency virus 1. The procedure, abridged:
as §1

The test system of data set [4] is Human immunodeficiency virus 1. Description: Binding affinity to HIV1 234 nucleotide NL4-3 5'-RRE RNA assessed as protection of secondary Rev binding sites from cleavage by […] incubated for 1 hr by SHAPE analysis.
Data set [5] in a line: Binding affinity to HIV1 RRE RNA in HEK293T cells transfected with HIV1 CMV driven GagPol-RRE plasmid assessed as reduction in Rev-RRE dependent nuclear export by measuring intracellular p24 levels after 48 hrs by ELISA relative to control. In kind it is cell-based. The note with it: Human immunodeficiency virus 1, HEK-293T.
Data set [6] can be described thus: Binding affinity to HIV1 rev response element 2B RNA in presence of 10-fold excess no bulge RRE RNA by 2-AP based displacement assay. Set-up: species or system Human immunodeficiency virus 1. The procedure, abridged: as §1
Data set [7] relates to Human immunodeficiency virus 1. Description: Binding affinity to [32P]-labeled HIV-rev response element 2B RNA assessed as protection of upper stem region from cleavage by RNase VI incubated for 10 mins up to 20 uM by autoradiography based nuclease protection assay. The procedure, abridged: (§2)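 5'-32P RRE IIB (10 nM) with 200 nM unlabeled RRE IIB refolded (95 °C 3 min, ice); incubated with peptide 0–20 μM on ice 4 h in 10 mM Tris pH 7, 100 mM KCl, 10 mM MgCl2; digested on ice with RNase V1 (0.002 U, 10 min) or RNase A (20 ng, 1 h); 12% denaturing PAGE, autoradiography.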

Data set [8] in a line: Binding affinity to HIV1 rev response element 2B RNA in presence of 10-fold excess RRE DNA by 2-AP based displacement assay. The arrangement: species or system Human immunodeficiency virus 1. The procedure, abridged:
as §1

Data set [9] in a line: Cytotoxicity against HEK293T cells assessed as reduction in cell viability after 48 hrs by MTT assay. To be noted: human. In kind it is cell-based, HEK-293T. In short, it runs like this: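 MTT run in parallel with the transfected HEK 293T reporter set-up; ~48 h post-transfection MTT (5 mg/mL stock in PBS) added, 4 h at 37 °C; solubilized overnight with 10% SDS/0.01 N HCl; absorbance 570 nm; mean ± SD.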

The subject of data set [10] is Human immunodeficiency virus 1. The data set can be described thus: Binding affinity to [32P]-labeled HIV-rev response element 2B RNA assessed as protection of internal loop region from cleavage by RNase A incubated for 1 hr up to 20 uM by autoradiography based nuclease protection assay. In short, it runs like this: as §2

Activity calls are given as the source filed them. No cut-off for these calls is given here.

For the compound `N=C(N)N[C@@H]1C[C@H](C(=O)NCCCC[C@H](NC(=O)[C@H]2C[C@@H](NC(=N)N)CN2C(=O)[C@H]2C[C@@H](N)CN2C(=O)[C@H]2C[C@@H](NC(=N)N)CN2)C(=O)N[C@@H](CCCCNC(=O)c2cnccn2)C(=O)N[C@@H](CCCCNC(=O)c2cnccn2)C(=O)NCCN(CC(=O)N[C@@H](Cc2ccc(O)cc2)C(N)=O)C(=O)Cn2cnc3c(=O)[nH]c(N)nc32)N(C(=O)[C@H]2C[C@@H](N)CN2C(=O)[C@H]2C[C@@H](NC(=N)N)CN2)C1`, the Kd in data set [1] came to 1120 nM. For the same compound, the inhibition in [2] was more than 50%.
As for `N=C(N)N[C@@H]1C[C@H](C(=O)N[C@@H](Cc2ccc(O)cc2)C(N)=O)N(C(=O)CN(CCNC(=O)[C@H](CCCCNC(=O)c2cnccn2)NC(=O)[C@H](CCCCNC(=O)[C@H]2C[C@@H](N)CN2C(=O)CN(CCNC(=O)CN(CCN)C(=O)Cn2cnc3c(=O)[nH]c(N)nc32)C(=O)Cn2cnc3c(=O)[nH]c(N)nc32)NC(=O)[C@H]2C[C@@H](N)CN2C(=O)CN(CCNC(=O)CN(CCN)C(=O)Cn2cnc3c(=O)[nH]c(N)nc32)C(=O)Cn2cnc3c(=O)[nH]c(N)nc32)C(=O)Cn2cnc3c(=O)[nH]c(N)nc32)C1`, the Kd in [1] amounted to 880 nM; in data set [3], 3090 nM; in [6] it was 2040 nM; in data set [8] it was 990 nM. For the same compound, in data set [2], the inhibition was more than 50%. The outcome in data set [4], in data set [7] and in data set [10] was Active. In addition, the 50% inhibitory concentration (IC50) in data set [5] was determined as 15400 nM. In data set [9], the CC50 at 48 h is 135000 nM.
`N=C(N)N[C@@H]1C[C@H](C(=O)NCCCC[C@H](NC(=O)[C@H]2C[C@@H](NC(=N)N)CN2C(=O)[C@H]2C[C@@H](N)CN2C(=O)[C@H]2C[C@@H](NC(=N)N)CN2)C(=O)N2C[C@H](N)C[C@@H]2C(=O)N2C[C@H](N)C[C@@H]2C(=O)N[C@@H](CCCCNC(=O)c2ccc(B3OC(=O)c4cc(O)ccc4O3)cc2)C(=O)N[C@@H](Cc2ccc(O)cc2)C(N)=O)N(C(=O)[C@H]2C[C@@H](N)CN2C(=O)[C@H]2C[C@@H](NC(=N)N)CN2)C1` came in with a Kd in [1] of 2570 nM. In addition, the inhibition in data set [2] was more than 50%.
The like results for `N=C(N)N[C@@H]1C[C@H](C(=O)N2C[C@H](NC(=N)N)C[C@@H]2C(=O)N[C@@H](CCCCNC(=O)c2cnccn2)C(=O)N[C@@H](Cc2ccc(O)cc2)C(N)=O)N(C(=O)[C@H](CCCCNC(=O)[C@H](CCCCNC(=O)c2cnccn2)NC(=O)[C@H]2C[C@@H](N)CN2C(=O)CN(CCN)C(=O)Cn2cnc3c(=O)[nH]c(N)nc32)NC(=O)[C@H](CCCCNC(=O)c2cnccn2)NC(=O)[C@H]2C[C@@H](N)CN2C(=O)CN(CCN)C(=O)Cn2cnc3c(=O)[nH]c(N)nc32)C1` were, in that order, 1640 nM and more than 50%.
In [1], `N=C(N)N[C@@H]1C[C@H](C(=O)NCCN(CC(=O)N[C@@H](CCCCNC(=O)c2ccc(B(O)O)cc2)C(=O)N[C@@H](Cc2ccc(O)cc2)C(N)=O)C(=O)Cn2cnc3c(=O)[nH]c(N)nc32)N(C(=O)[C@H](CCCCNC(=O)[C@H]2C[C@@H](NC(=N)N)CN2C(=O)[C@H]2C[C@@H](NC(=N)N)CN2C(=O)[C@H]2C[C@@H](N)CN2)NC(=O)[C@H]2C[C@@H](NC(=N)N)CN2C(=O)[C@H]2C[C@@H](NC(=N)N)CN2C(=O)[C@H]2C[C@@H](N)CN2)C1` returned a Kd of 410 nM. Further, the inhibition in [2] is more than 50%.
For the compound `N=C(N)N[C@@H]1C[C@H](C(=O)N[C@@H](CCCCNC(=O)c2cnccn2)C(=O)N2C[C@H](N)C[C@@H]2C(=O)N[C@@H](Cc2ccc(O)cc2)C(N)=O)N(C(=O)[C@H](CCCCNC(=O)[C@H]2C[C@@H](N)CN2C(=O)[C@H]2C[C@@H](N)CN2C(=O)[C@H]2C[C@@H](NC(=N)N)CN2)NC(=O)[C@H]2C[C@@H](N)CN2C(=O)[C@H]2C[C@@H](N)CN2C(=O)[C@H]2C[C@@H](NC(=N)N)CN2)C1`, in data set [1], the affinity, expressed as Kd, was 1320 nM.
Take `N=C(N)N[C@@H]1C[C@H](C(=O)N[C@@H](Cc2ccc(O)cc2)C(N)=O)N(C(=O)[C@H](CCCCNC(=O)c2cnccn2)NC(=O)[C@H](Cc2cccc3ccccc23)NC(=O)[C@H](CCCCNC(=O)[C@H](CCCCNC(=O)c2ccc(B(O)O)cc2)NC(=O)[C@H]2C[C@@H](N)CN2C(=O)[C@H]2C[C@@H](NC(=N)N)CN2)NC(=O)[C@H](CCCCNC(=O)c2ccc(B(O)O)cc2)NC(=O)[C@H]2C[C@@H](N)CN2C(=O)[C@H]2C[C@@H](NC(=N)N)CN2)C1`: the Kd in data set [1] stood at 1500 nM. Further, the inhibition in data set [2] was more than 50%.
